Here are results for five compounds from ChEMBL document CHEMBL1122484, “An analysis of 1-(2-chloroethyl)-1-nitrosourea activity at the cellular level” (J Med Chem, 1983).

Structures are written as SMILES.

Data set [1] in a line: Carbamoylating activity was determined. The data set is classed as ADME.
The nature of data set [2]: Alkylating activity was determined. The data set is classed as ADME.
Data set [3] can be described thus: Pharmacokinetic parameter k2 was determined. Format: ADME. Summed up:
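First-order rate constant for chemical conversion of the parent nitrosourea to its active alkylating intermediate. Measured in aqueous buffer or human serum at pH 7.4 and 37 °C.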

The test system of data set [4] is P388. The experiment in a line: Mean value for the exposure for P388 to the drug for a period of 60 min. Format: functional. The note with it: Mus musculus, P388, 1 h; read-out: ED50 (the source's name). Summed up: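 P388 mouse leukemia cells in log-phase suspension culture (Fischer's medium, 10% horse serum) at 1 × 10^6 cells/mL, exposed at 37 °C, pH 7.4, to graded initial drug concentrations (ethanol/water vehicle, <0.1% ethanol) in duplicate tubes for the stated period. Cells then diluted to 6.6 × 10^4 cells/mL in fresh medium, grown 48 h, Coulter counted; ED50 = dose giving 50% decrease in cell number versus untreated.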

Data set [5] has as its system P388. The experiment in a line: Mean value for the exposure for P388 to the drug following a variety of treatment schedules at pH 7.4 and 37 degree. The note with it: Mus musculus, read-out: ED50 (the source's name).

In turn, `O=NN(CCCl)C(=O)NC1CCC(=O)NC1=O` (stereo not given) had a Carbamoylating activity in data set [1] of 24. In data set [2], this compound showed an Alkylating activity of 360. For the same compound, the k2 in data set [3] is 0.027 min⁻¹. Moreover, the EC50 was found to be 8.1 µM in the data set on P388 [4] and 6.5 µM in the data set with P388 [5].

In turn, `NC(=O)N(CCCl)N=O` returned a Carbamoylating activity in data set [1] of 20. The compound further gave an Alkylating activity in data set [2] of 1000. This compound also showed a k2 in data set [3] of 0.53 min⁻¹. In addition, the EC50 was 6 µM with P388 [4] and 5.7 µM in the data set with P388 [5].

In turn, `O=NN(CCCl)C(=O)NCCCl` [CARMUSTINE] displayed a Carbamoylating activity in data set [1] of 70. The same compound had an Alkylating activity in data set [2] of 260. In addition, the k2 in data set [3] was found to be 0.014 min⁻¹. Also, the EC50 was 13.3 µM with P388 [4] and 6.3 µM in the data set with P388 [5].

For the compound `O=NN(CCCl)C(=O)N[C@H]1C(O)O[C@H](CO)[C@@H](O)[C@@H]1O` (stereo not given in full) [CHLOROZOTOCIN], the Carbamoylating activity in data set [1] is recorded as 2. For the same compound, the Alkylating activity in data set [2] is given as 450. Further, the k2 in data set [3] came to 0.033 min⁻¹. For the same compound, the values for the EC50 in the data set on P388 [4] and in the data set on P388 [5] were 17 µM and 11.7 µM, respectively.

With `O=NN(CCCl)C(=O)NC1CCCCC1` [LOMUSTINE], in data set [1], the Carbamoylating activity is 100. This compound displayed an Alkylating activity in data set [2] of 100. In data set [3], this compound displayed a k2 of 0.013 min⁻¹. The EC50 was found to be 13 µM in the data set with P388 [4] and 6.7 µM in the data set on P388 [5].
